Measurements as given in ChEMBL document CHEMBL2440054, “Largazole Arrests Cell Cycle at G1 Phase and Triggers Proteasomal Degradation of E2F1 in Lung Cancer Cells” (ACS Med Chem Lett, 2013).
Activity calls are given as the source filed them. The calls are words filed in the database; no cut-off is given here.

What was measured:
[1] = molecular target: Transcription factor E2F1 (Homo sapiens) (UniProt Q01094); test: Induction of E2F1 degradation in human NCI-H460 cells at 0.1 uM after 12 to 24 hrs by Western blotting analysis; assay type: cell-based
Chain of Transcription factor E2F1 (Homo sapiens) (Q01094 whole entry): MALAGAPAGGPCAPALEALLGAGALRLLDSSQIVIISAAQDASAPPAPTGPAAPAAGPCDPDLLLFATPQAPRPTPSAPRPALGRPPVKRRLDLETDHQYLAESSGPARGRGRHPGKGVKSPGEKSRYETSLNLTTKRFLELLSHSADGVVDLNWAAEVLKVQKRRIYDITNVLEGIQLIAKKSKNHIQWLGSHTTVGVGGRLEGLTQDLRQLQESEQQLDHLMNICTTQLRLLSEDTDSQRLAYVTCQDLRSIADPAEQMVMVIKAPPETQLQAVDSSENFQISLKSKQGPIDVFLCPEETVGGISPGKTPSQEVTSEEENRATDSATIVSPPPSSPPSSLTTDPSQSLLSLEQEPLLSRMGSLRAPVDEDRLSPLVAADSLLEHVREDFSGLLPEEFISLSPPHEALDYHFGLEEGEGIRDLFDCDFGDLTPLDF
How it was run: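 Each cell line (16-HBE, 95D, L78, H1975, H460) treated with 0.1 μM largazole for indicated times. Lysates Western blotted for E2F1.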

[2] = molecular target: Histone deacetylase 1 (Homo sapiens) (UniProt Q13547); conditions: A549, 0.1 uM
Chain of Histone deacetylase 1 (Homo sapiens) (Q13547 whole entry): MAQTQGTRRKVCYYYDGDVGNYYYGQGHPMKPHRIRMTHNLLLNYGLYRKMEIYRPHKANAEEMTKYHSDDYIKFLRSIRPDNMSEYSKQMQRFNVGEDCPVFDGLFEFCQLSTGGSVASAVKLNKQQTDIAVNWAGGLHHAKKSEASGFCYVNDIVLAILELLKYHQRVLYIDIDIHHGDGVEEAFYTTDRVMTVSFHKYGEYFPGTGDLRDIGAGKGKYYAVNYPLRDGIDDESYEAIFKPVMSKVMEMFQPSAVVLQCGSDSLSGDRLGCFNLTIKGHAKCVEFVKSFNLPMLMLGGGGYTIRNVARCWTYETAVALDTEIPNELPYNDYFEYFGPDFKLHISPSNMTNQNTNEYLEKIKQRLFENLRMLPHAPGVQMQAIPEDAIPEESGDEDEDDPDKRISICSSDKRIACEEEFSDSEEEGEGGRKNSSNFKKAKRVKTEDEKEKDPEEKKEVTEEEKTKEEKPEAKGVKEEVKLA

[3] = molecular target: Histone deacetylase 1 (Homo sapiens) (UniProt Q13547); conditions: 16HBE, 0.1 uM
[4] = molecular target: Transcription factor E2F1 (Homo sapiens) (UniProt Q01094); test: Inhibition of E2F1 in human A549 cells assessed as downregulation of DHFR gene expression at 0.1 uM after 6 to 36 hrs by RT-PCR analysis; assay type: cell-based
How it was run: (§1)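 A549 cells given 0.1 μM over a time course. RNA extracted and RT-PCR run with gene-specific primers. Bands quantified by densitometry and normalized to GAPDH.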

NCI-H460 [5] = test: Cell cycle arrest in human NCI-H460 cells assessed as accumulation at S phase at 0.06 uM after 24 hrs by propidium iodide staining-based flow cytometric analysis (reference value: 31.6%); assay type: functional
A549 [6] = test: Cytotoxicity against human A549 cells after 48 hrs by CCK-8 assay; assay type: functional, cell-based; conditions: A549, 48 h
How it was run: (§2)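 Cells treated with a range of largazole concentrations for 48 h. Proliferation read by CCK-8 assay; IC50 derived from the concentration series.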

A549 [7] = test: Downregulation of E2F1 protein expression in human A549 cells after 12 hrs by Western blotting analysis; assay type: functional, cell-based
How it was run: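 A549 cells treated with 0.1 μM largazole over a time course, or with a range of concentrations for 12 h. Lysates Western blotted for E2F1.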

A549 [8] = test: Cell cycle arrest in human A549 cells assessed as accumulation at G1 phase at 0.06 uM after 24 hrs by propidium iodide staining-based flow cytometric analysis (reference value: 48.3%); assay type: functional
A549 [9] = test: Effect on CDK4 protein expression in human A549 cells at 0.1 uM after 6 to 36 hrs by Western blotting analysis; assay type: functional, cell-based
How it was run: (§3)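 A549 cells exposed to 0.1 μM largazole over a time course, lysed, and Western blotted for cyclin D1, CDK2, CDK4, p21 and p27.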

NCI-H460 [10] = test: Cell cycle arrest in human NCI-H460 cells assessed as accumulation at S phase at 0.1 uM after 24 hrs by propidium iodide staining-based flow cytometric analysis (reference value: 31.6%); assay type: functional
A549 [11] = test: Induction of apoptosis in human A549 cells assessed as downregulation of pro-caspase-9 protein expression at 0.1 uM after 48 hrs by Western blotting analysis; assay type: functional, cell-based
How it was run: (§4)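 A549 cells given largazole 0.1 μM for indicated times, lysed, and Western blotted for pro-/cleaved caspase-9, caspase-8, pro-/active caspase-3 and PARP.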

A549 [12] = test: Induction of apoptosis in human A549 cells assessed as effect on caspase-8 protein expression at 0.1 uM after 48 hrs by Western blotting analysis; assay type: functional, cell-based; how it was run: as §4
A549 [13] = test: Downregulation of E2F1 in human A549 cell cytoplasm at 0.1 uM after 6 to 24 hrs by Western blotting analysis; assay type: functional, cell-based
How it was run: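 A549 cells exposed to 0.1 μM largazole for indicated times. Cytoplasmic and nuclear fractions separated, then Western blotted for E2F1.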

A549 [14] = test: Induction of apoptosis in human A549 cells assessed as increase in PARP cleavage at 0.1 uM after 48 hrs by Western blotting analysis; assay type: functional, cell-based
How it was run: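 A549 cells exposed to 0.1 μM for a time course, then lysed and Western blotted. Read-outs are pro- and cleaved caspase-9, pro- and active caspase-3, and cleaved PARP.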

A549 [15] = test: Cell cycle arrest in human A549 cells assessed as accumulation at G2 phase at 0.1 uM after 24 hrs by propidium iodide staining-based flow cytometric analysis (reference value: 3.7%); assay type: functional
A549 [16] = test: Effect on cyclin D1 protein expression in human A549 cells at 0.1 uM after 6 to 36 hrs by Western blotting analysis; assay type: functional, cell-based; how it was run: as §3
[17] = Cytotoxicity against human L78 cells after 48 hrs by CCK-8 assay; assay type: functional, cell-based; conditions: L78, 48 h; how it was run: as §2
[18] = molecular target: Transcription factor E2F1 (Homo sapiens) (UniProt Q01094); test: Inhibition of E2F1 in human A549 cells assessed as downregulation of PCNA gene expression at 0.1 uM after 6 to 36 hrs by RT-PCR analysis; assay type: cell-based; how it was run: as §1
NCI-H460 [19] = test: Cell cycle arrest in human NCI-H460 cells assessed as accumulation at G1 phase at 0.06 uM after 24 hrs by propidium iodide staining-based flow cytometric analysis (reference value: 58.9%); assay type: functional
[20] = Cytotoxicity against human 95-D cells after 48 hrs by CCK-8 assay; assay type: functional, cell-based; how it was run: as §2
NCI-H460 [21] = test: Cell cycle arrest in human NCI-H460 cells assessed as accumulation at G1 phase at 0.1 uM after 24 hrs by propidium iodide staining-based flow cytometric analysis (reference value: 58.9%); assay type: functional
NCI-H460 [22] = test: Growth inhibition of human NCI-H460 cells at 0.1 uM after 24 to 48 hrs by trypan blue exclusion assay; assay type: functional, cell-based
How it was run: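 Cells treated with largazole for indicated times. Viability evaluated by trypan blue exclusion.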

CCCCCCCC(=O)SCC/C=C/[C@@H]1CC(=O)NCc2nc(cs2)C2=N[C@@](C)(CS2)C(=O)N[C@@H](C(C)C)C(=O)O1 [LARGAZOLE]
Activity [1]: Active
inhibition [2]: Active
inhibition [3]: Active
inhibition [4]: Active
Activity (NCI-H460 [5]): 10.4%
IC50 (A549 [6]): 77 nM
Activity (A549 [7]): Dose-dependent effect
Activity (A549 [8]): 90.4%
Activity (A549 [9]): inactive
Activity (NCI-H460 [10]): 10.6%
Activity (A549 [11]): Active
Activity (A549 [12]): inactive
Activity (A549 [13]): Active
Activity (A549 [14]): Active
Activity (A549 [15]): 3.3%
Activity (A549 [16]): inactive
IC50 [17]: 570 nM
inhibition [18]: Active
Activity (NCI-H460 [19]): 78.8%
IC50 [20]: 420 nM
Activity (NCI-H460 [21]): 84.1%
growth inhibition (GI) (NCI-H460 [22]): Active
